pIC50: −log10 of the molar value.
Assays:
[1] = Intrinsic clearance in human liver microsomes; format: ADME, Microsome; conditions: read-out: CLH
How it was run: (§1)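 In vitro ADME run by a contract lab: human microsomal stability and parallel artificial membrane permeability assay (PAMPA).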

[2] = Apparent permeability of the compound by PAMPA assay; format: ADME; how it was run: as §1
[3] = molecular target: Mitogen-activated protein kinase 14 (Homo sapiens, UniProt Q16539); assay: Inhibition of P38alpha (unknown origin)
Sequence of Mitogen-activated protein kinase 14 (Q16539 whole entry): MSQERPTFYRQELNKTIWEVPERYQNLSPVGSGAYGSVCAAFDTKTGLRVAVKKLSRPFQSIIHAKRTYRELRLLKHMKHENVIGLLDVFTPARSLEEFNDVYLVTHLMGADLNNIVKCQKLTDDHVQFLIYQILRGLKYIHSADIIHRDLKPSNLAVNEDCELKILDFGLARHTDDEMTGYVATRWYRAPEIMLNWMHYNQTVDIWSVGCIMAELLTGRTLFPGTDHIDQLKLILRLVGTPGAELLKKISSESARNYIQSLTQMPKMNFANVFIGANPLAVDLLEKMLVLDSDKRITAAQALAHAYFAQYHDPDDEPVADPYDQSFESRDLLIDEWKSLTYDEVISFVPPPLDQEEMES
How it was run: (§2)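 Biochemical inhibition assays run by a contract screening service as a panel: ABL1 mutants H396P, M351T, Q252H, T315I and Y253F, plus P38α/MAPK14.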

[4] = molecular target: Tyrosine-protein kinase ABL1 (Homo sapiens, UniProt P00519, Y253F); assay: Inhibition of Abl1 kinase Y253F mutant (unknown origin); how it was run: as §2
[5] = molecular target: Tyrosine-protein kinase ABL1 (Homo sapiens, UniProt P00519, T315I); assay: Inhibition of Abl1 kinase T315I mutant (unknown origin); how it was run: as §2
[6] = molecular target: Tyrosine-protein kinase ABL1 (Homo sapiens, UniProt P00519, M351T); assay: Inhibition of Abl1 kinase M351T mutant (unknown origin); how it was run: as §2
[7] = molecular target: Tyrosine-protein kinase ABL1 (Homo sapiens, UniProt P00519, Q252H); assay: Inhibition of Abl1 kinase Q252H mutant (unknown origin); how it was run: as §2
[8] = molecular target: Tyrosine-protein kinase ABL1 (Homo sapiens, UniProt P00519, H396P); assay: Inhibition of Abl1 kinase H396P mutant (unknown origin); how it was run: as §2
[9] = molecular target: T1, Tyrosine-protein kinase ABL1 (Homo sapiens, UniProt P00519); assay: Inhibition of wild type Abl1 kinase (unknown origin)
[10] = molecular target: T2, Tyrosine-protein kinase ABL2 (Homo sapiens, UniProt P42684); assay: Inhibition of Abl2 kinase (unknown origin) using Tyr 6 peptide as substrate assessed as residual enzyme activity after every 10 secs measured for 10 mins
T2 sequence (P42684 whole entry): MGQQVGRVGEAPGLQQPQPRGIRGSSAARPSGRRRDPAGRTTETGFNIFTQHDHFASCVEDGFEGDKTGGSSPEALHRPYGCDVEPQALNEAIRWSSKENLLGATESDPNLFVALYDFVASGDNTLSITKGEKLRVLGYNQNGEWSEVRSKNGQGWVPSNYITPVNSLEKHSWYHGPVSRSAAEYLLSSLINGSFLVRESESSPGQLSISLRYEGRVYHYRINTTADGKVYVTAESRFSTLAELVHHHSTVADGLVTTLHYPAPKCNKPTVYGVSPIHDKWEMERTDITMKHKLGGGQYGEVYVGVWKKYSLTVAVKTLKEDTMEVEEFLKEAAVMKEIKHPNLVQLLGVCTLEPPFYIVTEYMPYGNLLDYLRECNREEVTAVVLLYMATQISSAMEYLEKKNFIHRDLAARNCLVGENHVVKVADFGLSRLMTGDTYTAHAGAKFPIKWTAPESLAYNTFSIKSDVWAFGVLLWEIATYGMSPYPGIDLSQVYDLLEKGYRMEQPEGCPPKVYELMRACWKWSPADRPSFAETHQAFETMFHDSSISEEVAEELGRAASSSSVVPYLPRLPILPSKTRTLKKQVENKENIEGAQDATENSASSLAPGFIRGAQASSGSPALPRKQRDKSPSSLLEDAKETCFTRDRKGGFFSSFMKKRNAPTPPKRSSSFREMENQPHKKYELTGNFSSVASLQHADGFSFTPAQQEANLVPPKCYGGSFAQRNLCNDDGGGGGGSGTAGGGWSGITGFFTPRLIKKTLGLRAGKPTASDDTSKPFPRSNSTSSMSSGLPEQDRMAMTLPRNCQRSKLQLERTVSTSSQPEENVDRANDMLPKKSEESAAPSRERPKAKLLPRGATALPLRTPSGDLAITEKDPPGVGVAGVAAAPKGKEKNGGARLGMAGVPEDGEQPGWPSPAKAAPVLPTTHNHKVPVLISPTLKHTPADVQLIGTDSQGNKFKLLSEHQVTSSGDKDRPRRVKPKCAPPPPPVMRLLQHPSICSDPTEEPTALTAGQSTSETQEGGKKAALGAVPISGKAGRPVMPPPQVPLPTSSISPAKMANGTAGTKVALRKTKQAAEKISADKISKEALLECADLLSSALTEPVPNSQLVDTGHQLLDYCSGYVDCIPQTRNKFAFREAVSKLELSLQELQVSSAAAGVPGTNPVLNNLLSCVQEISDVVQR

[11] = molecular target: T1, Tyrosine-protein kinase ABL1; assay: Inhibition of Abl1 kinase (unknown origin) using Tyr 6 peptide as substrate assessed as residual enzyme activity after every 10 secs measured for 10 mins
[12] = molecular target: T2, Tyrosine-protein kinase ABL2; assay: Inhibition of Abl2 kinase (unknown origin) using Tyr 6 peptide as substrate assessed as residual enzyme activity after every 10 secs measured for 10 mins by platform assay
[13] = molecular target: T1, Tyrosine-protein kinase ABL1; assay: Inhibition of Abl1 kinase (unknown origin) using Tyr 6 peptide as substrate assessed as residual enzyme activity after every 10 secs measured for 10 mins by platform assay

| microsomal CLint [1] [µL/min/mg] | Papp [2] [×10⁻⁶ cm/s] | pIC50 [3] | pIC50 [4] | pIC50 [5] | pIC50 [6] | pIC50 [7] | pIC50 [8] | pIC50 [9] | pIC50 [10] | pIC50 [11] | pIC50 [12] | pIC50 [13] | SMILES |
| --- | --- | --- | --- | --- | --- | --- | --- | --- | --- | --- | --- | --- | --- |
| 29 | 2 | 7.62 | 9.40 | 9.40 | 9.40 | 9.15 | 9.70 | 9.00 | 8.22 | 7.92 | 7.33 | 7.57 | CN1CCN(Cc2ccc(NC(=O)Nc3cc(C#Cc4cnc5cccnn45)n(C)n3)cc2C(F)(F)F)CC1 |
| 90 | 26 | 7.37 | 9.52 | 9.40 | 9.52 | 9.30 | 9.52 | 9.22 | 9.00 | 9.00 | 8.70 | 9.70 | Cc1ccc(C(=O)Nc2ccc(CN3CCN(C)CC3)c(C(F)(F)F)c2)cc1C#Cc1cncc2nccn12 |
| 76 | 0.1 | 7.46 | 9.05 | 8.72 | 9.05 | 8.80 | 9.15 | 8.80 | 7.82 | 7.92 | 7.96 | 8.70 | CN1CCN(Cc2ccc(NC(=O)Nc3cc(C#Cc4cncc5nccn45)n(C)n3)cc2C(F)(F)F)CC1 |
| 51 | 0.2 | 7.46 | 9.40 | 9.10 | 9.30 | 9.00 | 9.52 | 9.00 | 8.00 | 8.15 | 8.52 | 9.40 | CN1CCN(Cc2ccc(NC(=O)Nc3cc(C#Cc4cnc5cnccn45)n(C)n3)cc2C(F)(F)F)CC1 |
